Experiments:
Chikungunya virus [1] = assay: Antiviral activity against Chikungunya virus 899 infected in African green monkey Vero A cells assessed as inhibition of viral RNA replication by RT-qPCR analysis; format: functional, organism-based; details: Chikungunya virus, 899, Vero
Chikungunya virus [2] = assay: Antiviral activity against Chikungunya virus infected in African green monkey Vero cells assessed as reduction in virus-induced cytopathic effect after 7 days by MTS assay; format: functional, organism-based; details: 168 h
[3] = Selectivity index, ratio of CC50 for African green monkey Vero cells to EC50 for chikungunya virus infected in African green monkey Vero E6 cells; format: toxicity, Vero C1008; details: read-out: Ratio CC50/EC50
[4] = Cytotoxicity against African green monkey Vero A cells by MTS assay; format: cell-based; details: chlorocebus aethiops
How it was run: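 Host-cell metabolism in Vero subtype A cells was measured by MTS read-out. CC50 is the concentration reducing host-cell metabolism by 50%. It was determined only for selected conjugates.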

[5] = Selectivity index, ratio of CC50 for African green monkey Vero A cells to EC50 for chikungunya virus 899 infected in African green monkey Vero A cells; format: toxicity; details: read-out: Ratio CC50/EC50
[6] = Lipophilicity, log P of the compound; format: physicochemical; details: octanol/water
Chikungunya virus [7] = assay: Antiviral activity against Chikungunya virus infected in African green monkey Vero E6 cells assessed as reduction in virus-induced cytopathic effect; format: functional, organism-based; details: Vero C1008
[8] = Selectivity index, ratio of CC50 for African green monkey Vero E6 cells to EC50 for chikungunya virus infected in African green monkey Vero cells; format: toxicity, Vero C1008; details: read-out: Ratio CC50/EC50
[9] = Aqueous solubility of the compound measured per 100 ml; format: physicochemical; details: buffer

Structure (SMILES)	EC50 (Chikungunya virus [1])	other results
Nc1nc(SCc2cc3cc(Br)ccc3oc2=O)c2nc(SCc3ccccc3)n([C@@H]3O[C@H](CO)[C@@H](O)[C@H]3O)c2n1	> 152 µM	–
C=C(C)[C@@]12OC3(c4ccccc4)O[C@@H]1[C@@H]1[C@@H]4O[C@]4(CO)[C@@H](O)[C@@]4(O)[C@@H](C=C(C)[C@@H]4O)[C@@]1(O3)[C@H](C)[C@@H]2OC(=O)C(C)CCCCCCCC (stereo partly specified)	–	EC50 (Chikungunya virus [2]): 0.6 µM; selectivity ratio [3]: 71.7
Cc1ccc2oc(=O)c(CSc3nc(N)nc4c3nc(SCc3cc5cc(C)ccc5oc3=O)n4[C@@H]3O[C@H](CO)[C@@H](O)[C@H]3O)cc2c1	40.9 µM	CC50 [4]: 81.3 µM; selectivity ratio [5]: 1.98; logP [6]: 3.22
Nc1nc(SCc2cc3cc(Cl)ccc3oc2=O)c2nc(SCc3ccccc3)n([C@@H]3O[C@H](CO)[C@@H](O)[C@H]3O)c2n1	> 163 µM	–
Nc1nc(SCc2cc3ccccc3oc2=O)c2nc(SCc3cccc4ccccc34)n([C@@H]3O[C@H](CO)[C@@H](O)[C@H]3O)c2n1	> 159 µM	–
COc1ccc2oc(=O)c(CSc3nc(N)nc4c3nc(SCc3ccccc3)n4[C@@H]3O[C@H](CO)[C@@H](O)[C@H]3O)cc2c1	> 164 µM	logP [6]: 2.78
CSc1nc2c(SCc3cc4cc(C)ccc4oc3=O)nc(N)nc2n1[C@@H]1O[C@H](CO)[C@@H](O)[C@H]1O	> 194 µM	–
Nc1nc2c(nc(SCc3ccccc3)n2[C@@H]2O[C@H](CO)[C@@H](O)[C@H]2O)c(=S)[nH]1	> 237 µM	–
Nc1nc(SCc2cc3ccccc3oc2=O)c2nc(SCc3ccccc3)n([C@@H]3O[C@H](CO)[C@@H](O)[C@H]3O)c2n1	> 173 µM	–
Nc1nc(SCc2cc3ccccc3oc2=O)c2nc(SCc3cc4ccccc4oc3=O)n([C@@H]3O[C@H](CO)[C@@H](O)[C@H]3O)c2n1	> 154 µM	–
Nc1nc2c(nc(SCc3cccc4ccccc34)n2[C@@H]2O[C@H](CO)[C@@H](O)[C@H]2O)c(=S)[nH]1	> 212 µM	–
CSCc1cc2ccccc2oc1=O	> 485 µM	–
Nc1nc(SCc2cc3cc(F)ccc3oc2=O)c2nc(SCc3cc4cc(F)ccc4oc3=O)n([C@@H]3O[C@H](CO)[C@@H](O)[C@H]3O)c2n1	> 146 µM	–
COc1cccc2cc(CSc3nc(N)nc4c3nc(SCc3cc5cccc(OC)c5oc3=O)n4[C@@H]3O[C@H](CO)[C@@H](O)[C@H]3O)c(=O)oc12	10.3 µM	CC50 [4]: 96.5 µM; selectivity ratio [5]: 9.37; logP [6]: 2.97
Nc1nc2c(nc(S)n2[C@@H]2O[C@H](CO)[C@@H](O)[C@H]2O)c(=S)[nH]1	> 302 µM	logP [6]: -0.13
Nc1nc(SCc2cc3cc(Br)ccc3oc2=O)c2nc(SCc3cc4cc(Br)ccc4oc3=O)n([C@@H]3O[C@H](CO)[C@@H](O)[C@H]3O)c2n1	> 124 µM	–
CSc1nc2c(SCc3cc4cc(Br)ccc4oc3=O)nc(N)nc2n1[C@@H]1O[C@H](CO)[C@@H](O)[C@H]1O	> 172 µM	–
CSc1nc2c(SCc3cc4ccccc4oc3=O)nc(N)nc2n1[C@@H]1O[C@H](CO)[C@@H](O)[C@H]1O	> 198 µM	–
CCN1C(=O)CCSC1c1cc2cc(Cc3ccc4oc(C5SCCC(=O)N5CC)cc4c3)ccc2o1 (stereo unspecified)	–	EC50 (Chikungunya virus [7]): 1.9 µM; selectivity ratio [8]: 75
COc1cccc2cc(CSc3nc(N)nc4c3nc(SC)n4[C@@H]3O[C@H](CO)[C@@H](O)[C@H]3O)c(=O)oc12	> 188 µM	–
COc1ccc2oc(=O)c(CSc3nc(N)nc4c3nc(SCc3cccc5ccccc35)n4[C@@H]3O[C@H](CO)[C@@H](O)[C@H]3O)cc2c1	13.9 µM	CC50 [4]: > 227 µM; selectivity ratio [5]: > 16.3; logP [6]: 3.77
Nc1nc(SCc2cc3cc(Cl)ccc3oc2=O)c2nc(SCc3cc4cc(Cl)ccc4oc3=O)n([C@@H]3O[C@H](CO)[C@@H](O)[C@H]3O)c2n1	> 140 µM	–
CSc1nc2c(SCc3cc4cc(Cl)ccc4oc3=O)nc(N)nc2n1[C@@H]1O[C@H](CO)[C@@H](O)[C@H]1O	> 186 µM	–
COc1ccc2oc(=O)c(CSc3nc(N)nc4c3nc(SCc3cc5cc(OC)ccc5oc3=O)n4[C@@H]3O[C@H](CO)[C@@H](O)[C@H]3O)cc2c1	9.9 µM	CC50 [4]: > 212 µM; selectivity ratio [5]: > 21.7; logP [6]: 3.01; solubility [9]: 7.2 mg
